According to ChEMBL document CHEMBL3822382 (Eur J Med Chem, 2016):
Active and inactive are the calls of the source. The rule behind the calls is not given here.

Key:
[1] = Growth inhibition of human MCF7/Topo cells after 24 hrs by MTT assay; format: functional, cell-based
How it was run: (§1)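 Cells seeded at 5000/well (Ea.hy926 10,000/well) and exposed for 24 h to dilution series of 100 µM–5 pM, with DMSO as solvent control. MTT (0.5 mg/mL final) for 2 h. Formazan dissolved in SDS/acetic acid/DMSO and read at 570 nm against a 630 nm background. Viability taken relative to DMSO controls; IC50 from dose–response curves, mean of four independent experiments.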

[2] = Growth inhibition of human 518A2 cells after 72 hrs by MTT assay; format: functional, cell-based; settings: 518A2, 72 h
How it was run: (§2)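 5000 cells/well exposed for 72 h to dilution series of 100 µM–5 pM, with DMSO as solvent control. MTT 0.5 mg/mL final for 2 h, absorbance at 570/630 nm. Percentage viable cells taken versus DMSO controls; IC50 from dose–response curves, mean of four independent experiments.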

[3] = Growth inhibition of human 518A2 cells after 24 hrs by MTT assay; format: functional, cell-based; settings: 518A2, 24 h; how it was run: as §1
HT-29 [4] = experiment: Growth inhibition of combretastatin A-4 resistant human HT-29 cells after 72 hrs by MTT assay; format: functional, cell-based; settings: HT-29, 72 h; how it was run: as §2
HT-29 [5] = experiment: Growth inhibition of combretastatin A-4 resistant human HT-29 cells after 24 hrs by MTT assay; format: functional, cell-based; settings: HT-29, 24 h; how it was run: as §1
[6] = Growth inhibition of human KB-V1/Vbl cells after 24 hrs by MTT assay; format: functional; how it was run: as §1
[7] = Cell cycle arrest in human 518A2 cells assessed as accumulation at subG1 phase at 200 nM after 24 hrs by propidium iodide staining-based flow cytometry (reference value: 3.8%); format: functional
[8] = Cell cycle arrest in human 518A2 cells assessed as accumulation at G1 phase at 200 nM after 24 hrs by propidium iodide staining-based flow cytometry (reference value: 49.5%); format: functional
[9] = Cell cycle arrest in human 518A2 cells assessed as accumulation at S phase at 200 nM after 24 hrs by propidium iodide staining-based flow cytometry (reference value: 20.4%); format: functional
[10] = Cell cycle arrest in human 518A2 cells assessed as accumulation at G2/M phase at 200 nM after 24 hrs by propidium iodide staining-based flow cytometry (reference value: 26.3%); format: functional
[11] = Cell cycle arrest in human 518A2 cells assessed as apoptotic index ratio at 200 nM after 24 hrs by propidium iodide staining-based flow cytometry relative to control; format: functional
[12] = Cell cycle arrest in human 518A2 cells assessed as G2/M index ratio at 200 nM after 24 hrs by propidium iodide staining-based flow cytometry relative to control; format: functional
Sus scrofa = organism: Sus scrofa; experiment: Inhibition of porcine brain alpha/beta tubulin polymerization at 5 uM measured every 20 sec by microplate reader analysis
[13] = Growth inhibition of human HCT116 cells expressing wild type p53 after 72 hrs by MTT assay; format: functional, cell-based; settings: HCT-116, 72 h
How it was run: (§3)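 HCT-116 cells, p53 wild-type or p53-/-, seeded at 5000/well and treated 72 h with dilution series (100 µM–5 pM) or DMSO. MTT 0.5 mg/mL for 2 h, absorbance at 570/630 nm. Viability relative to DMSO controls; IC50 from dose–response curves, mean of three independent experiments ± S.D.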

[14] = Growth inhibition of p53 null human HCT116 cells after 72 hrs by MTT assay; format: functional, cell-based; settings: HCT-116, 72 h; how it was run: as §3
[15] = Growth inhibition of primary chicken fibroblasts after 48 hrs by MTT assay; format: cell-based; settings: Gallus gallus, Fibroblast
How it was run: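 Chicken heart fibroblasts explanted from 10-day-old embryos, seeded at 10,000/well; cardiomyocytes seeded at 20,000/well. Dilution series given for 48 h, DMSO as control. MTT 0.5 mg/mL for 2 h, absorbance at 570/630 nm. Viability versus DMSO controls; IC50 from dose–response curves, mean of three independent experiments.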

HT-29 [16] = experiment: Cell cycle arrest in combretastatin A-4 resistant human HT-29 cells assessed as mitotic cells at 5 uM after 24 hrs by propidium iodide/immunostaining method (reference value: 3.1 to 3.2%); format: functional
How it was run: (§4)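 HT-29 cells (200,000/well) were treated 24 h with 100 nM indole, 5 μM CA-4 or DMSO. Cells were trypsinized, fixed in 4% formaldehyde (20 min, RT) and permeabilized in 90% ice-cold methanol (30 min). They were immunostained with anti-phospho-histone H3 (Ser10) (5 μg/mL, 37 °C, 1 h) plus an AlexaFluor-488 secondary, then stained with PI/RNase (30 min, 37 °C). Flow cytometry of 10,000 single cells assigned G1/S/G2/M.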

HT-29 [17] = experiment: Cell cycle arrest in combretastatin A-4 resistant human HT-29 cells assessed as accumulation at G1 phase at 5 uM after 24 hrs by propidium iodide staining-based flow cytometry (reference value: 68.1 +/- 0.3%); format: functional; how it was run: as §4
HT-29 [18] = experiment: Cell cycle arrest in combretastatin A-4 resistant human HT-29 cells assessed as accumulation at S phase at 5 uM after 24 hrs by propidium iodide staining-based flow cytometry (reference value: 13.7 +/- 0.3%); format: functional; how it was run: as §4
HT-29 [19] = experiment: Cell cycle arrest in combretastatin A-4 resistant human HT-29 cells assessed as accumulation at G2 phase at 5 uM after 24 hrs by propidium iodide staining-based flow cytometry (reference value: 15.6 +/- 0.1%); format: functional; how it was run: as §4
EA.hy 926 [20] = experiment: Antivascular activity in human EAhy926 cells assessed as induction of retraction of cells to nodes at 100 nM after 16 hrs by light microscopic analysis; format: functional, cell-based
How it was run: (§5)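 Ea.hy926 cells (100,000/well) were seeded on Matrigel-coated coverslips and allowed 12 h to form vessel-like networks. Test agent (CA-4 100 nM; indoles 250 nM) or DMSO was then added for 16 h, and networks were documented by light microscopy. Viability was checked by 2 h MTT (0.5 mg/mL) relative to DMSO controls.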

EA.hy 926 [21] = experiment: Antivascular activity in human EAhy926 cells assessed as change in cell morphology from stretched to rounded form at 100 nM after 16 hrs by matrigel based tube formation assay; format: functional; how it was run: as §5
EA.hy 926 [22] = experiment: Antivascular activity in human EAhy926 cells assessed as disruption of preformed blood vessel lke network at 100 nM after 16 hrs by matrigel based tube formation assay; format: functional, cell-based; how it was run: as §5
[23] = Cytotoxicity against human EAhy926 cells assessed as cell viability at 100 nM after 16 hrs by MTT assay relative to control; format: cell-based, EA.hy 926; settings: read-out: Activity
How it was run: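 Ea.hy926 cells (100,000/well) seeded on Matrigel-coated coverslips and left 12 h to form networks, then exposed to compound for 16 h. Viability was read by 2 h MTT (0.5 mg/mL) and absorbance of the formazan, expressed relative to DMSO controls.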

[24] = Cytotoxicity against fertilized white leghorn chicken embryos in CAM model assessed as lethality at 5 nmol after 24 hrs relative to control; format: organism-based, Gallus gallus; settings: in vivo
How it was run: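 Day-5 fertilized eggs (37 °C, 50-60% humidity) windowed, with 6 mm silicon rings placed on CAM vessels and incubated a further 24 h. Compound diluted to 500 µM in PBS and pipetted inside the ring (10 µL = 5 nmol); DMSO control. Vessel changes documented by stereomicroscopy at 0, 12 and 24 h.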

[25] = Growth inhibition of human MCF7/Topo cells after 72 hrs by MTT assay; format: functional, cell-based
How it was run: (§6)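 MTT assay: cells seeded at 5000/well (MCF-7/Topo) or 10,000/well (Ea.hy926), then given dilution series (100 µM–5 pM) or DMSO for 72 h. MTT was added at 0.5 mg/mL final for 2 h, formazan dissolved in SDS/acetic acid/DMSO, and absorbance read at 570 nm with 630 nm background. Viability was set relative to DMSO controls, and IC50 taken as the mean of at least three experiments ± S.D.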

[26] = Growth inhibition of human EAhy926 cells after 72 hrs by MTT assay; format: cell-based; settings: EA.hy 926, 72 h; how it was run: as §6

Row | IC50 (HT-29 [4]) [nM] | IC50 (HT-29 [5]) [nM] | SMILES | IC50 [1] [nM] | IC50 [2] [nM] | IC50 [3] [nM] | IC50 [6] [nM] | further results
1 | 43.4 | 75.8 | CCn1cc(Cl)c2cc(-c3c(-c4cc(OC)c(OC)c(OC)c4)ncn3C)ccc21 | 30.2 | 33 | 739 | 33.2 | –
2 | 39.7 | 35.1 | COc1cc(-c2ncn(C)c2-c2ccc3c(c2)c(Cl)cn3C)cc(I)c1OC | 53.3 | 35.7 | 56.7 | 49.8 | –
3 | 31.4 | 33.7 | COc1cc(-c2ncn(C)c2-c2ccc3c(c2)c(Cl)cn3C)cc(Cl)c1OC | 26.9 | 32.4 | 174 | 37.9 | –
4 | 178 | 482 | CCn1cc(Cl)c2cc(-c3c(-c4cc(I)c(OC)c(OC)c4)ncn3C)ccc21 | 81.2 | 168 | 211 | 83.2 | –
5 | 116 | 246 | CCn1cc(Cl)c2cc(-c3c(-c4cc(Br)c(OC)c(OC)c4)ncn3C)ccc21 | 91.3 | 82 | 216 | 48.4 | Activity [7]: 7.8%; Activity [8]: 39.7%; Activity [9]: 17.4%; Activity [10]: 35.2%; Ratio [11]: 5.1; Ratio [12]: 1.7
6 | 793 | > 1000 | CCn1c(Cl)c(Cl)c2cc(-c3c(-c4cc(Br)c(OC)c(OC)c4)ncn3C)ccc21 | 489 | 767 | > 1000 | > 1000 | –
7 | 223 | 903 | COc1cc(-c2ncn(C)c2-c2ccc3c(c2)c(Cl)c(Cl)n3C)cc(Br)c1OC | 208 | 223 | 292 | 456 | –

Row | SMILES | IC50 (HT-29 [4]) [nM] | IC50 (HT-29 [5]) [nM] | IC50 [1] [nM] | IC50 [2] [nM] | IC50 [3] [nM] | IC50 [6] [nM] | further results
8 | COc1ccc(/C=C\c2cc(OC)c(OC)c(OC)c2)cc1O [COMBRETASTATIN A4] | > 5000 | – | – | – | – | – | inhibition (Sus scrofa): Active; IC50 [13]: 2.6 nM; IC50 [14]: 3.4 nM; IC50 [15]: 5480 nM; Activity (HT-29 [16]): 10.2%; Activity (HT-29 [17]): 51.4%; Activity (HT-29 [18]): 18.6%; Activity (HT-29 [19]): 18.2%; Activity (EA.hy 926 [20]): Active; Activity (EA.hy 926 [21]): Active; Activity (EA.hy 926 [22]): Active; viability at 16 h, 0.1 µM [23]: > 90%; mortality at 24 h [24]: 60%; IC50 [25]: 154 nM; IC50 [26]: 11 nM
